High-throughput results as filed in PubChem BioAssay.
Compounds with a hit are over-represented: about 4.1% of the library has one in this group of screens.
KCNQ1 inh: inhibitors of human KCNQ1 channel, primary screen, cell-based, thallium flux, high-throughput; Potassium voltage-gated channel subfamily KQT member 1 (Homo sapiens), P51787; CHO-K1 KCNQ1, FluxOR thallium flux fluorescence; hits give high values; B-score at 10 µM; actives 1.3% (n = 310,000); AID 2642, 2010;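 active = compounds whose thallium flux B-score, printed positive for inhibition, exceeds three library SD while starting fluorescence stays within three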;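 note: channel opened by potassium depolarization with thallium stimulus after 20 min compound exposure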
hERG protect: hERG rescue from dofetilide block, primary screen, cell-based, CHO-hERG, FluxOR thallium flux, dofetilide IC70; activation (rescue from dofetilide block), less the hit threshold, % at 10 µM; Voltage-gated inwardly rectifying potassium channel KCNH2 (Homo sapiens), Q12809; dofetilide IC70 present; actives 0.51% (n = 310,000); AID 1511, 2009;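 active = activation above the mean of controls blocked by dofetilide plus 5 SD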;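 note: thallium influx through hERG after potassium depolarization seen as dye fluorescence rise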
KCNK9 inh: KCNK9 potassium channel inhibitors, primary screen, HEK293 cells, thallium flux; B-score at 10 µM; AID 488922, 2010; actives 1.2% (n = 310,000); Potassium channel subfamily K member 9 (Homo sapiens), Q9NPC2; FluxOR thallium flux fluorescence; hits give low values;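 active = ratio B-score over 3 SD below the library mean, with starting fluorescence within 5 SD of its mean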;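 note: negative B-score means less thallium flux so channel inhibition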
KCNK3 block: human KCNK3 channel inhibitors, primary screen, CHO cells, FluxOR thallium flux, B-score; FluxOR fluorescence; hits give low values; B-score at 10 µM; actives 0.84% (n = 340,000);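 active = B-score under library mean minus 4 SD, starting fluorescence ratio at most library mean plus 5 SD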;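 note: more negative B-score means stronger inhibition of thallium flux through KCNK3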
KCNQ1 pot: potentiators or activators of KCNQ1 channel, primary screen, cell-based, thallium flux, high-throughput. Potassium voltage-gated channel subfamily KQT member 1 (Homo sapiens), P51787. CHO-K1 KCNQ1, thallium flux FluxOR fluorescence; hits give high values. actives 0.35% (n = 310,000). B-score at 10 µM. AID 2648, 2010;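 active = fluorescence ratio B-score, a plate-corrected score, at least three library SD, with initial intensity B-score within 5 SD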
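Test system: CHO-K1 cells stably expressing KCNQ1 / Medium: assay buffer / Also added: depolarizing K+/Tl+ stimulus, K2SO4 and Tl2SO4 each 12.5 mM in 5x stock / Incubation: 90 min dye loading and 20 min compound exposure, both at room temperature / Signal: thallium influx via FluxOR fluorescence, kinetic imaging / Evaluation: B score of baseline-normalized fluorescence ratio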
KCC2 mod: KCC2 cotransporter modulators, thallium flux, primary screen, cell-based, HEK293 KCC2, FluoZin-2 fluorescence, MLSMR | Solute carrier family 12 member 5 (Homo sapiens), Q9H2X9 | KCC2 cells, thallium flux FluoZin-2 fluorescence | B-score of Tl+ flux slope (higher = more flux/activation; lower = inhibition) at 10 µM | actives 2.2% (n = 190,000);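 active = thallium flux slope and its plate-corrected score both differing from the plate sample mean at a set confidence after two filtering rounds, in either direction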;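 note: slope of fluorescence scaled to starting intensity during 10 to 20 s after thallium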
Target sequence (Q9H2X9 whole entry, looked up): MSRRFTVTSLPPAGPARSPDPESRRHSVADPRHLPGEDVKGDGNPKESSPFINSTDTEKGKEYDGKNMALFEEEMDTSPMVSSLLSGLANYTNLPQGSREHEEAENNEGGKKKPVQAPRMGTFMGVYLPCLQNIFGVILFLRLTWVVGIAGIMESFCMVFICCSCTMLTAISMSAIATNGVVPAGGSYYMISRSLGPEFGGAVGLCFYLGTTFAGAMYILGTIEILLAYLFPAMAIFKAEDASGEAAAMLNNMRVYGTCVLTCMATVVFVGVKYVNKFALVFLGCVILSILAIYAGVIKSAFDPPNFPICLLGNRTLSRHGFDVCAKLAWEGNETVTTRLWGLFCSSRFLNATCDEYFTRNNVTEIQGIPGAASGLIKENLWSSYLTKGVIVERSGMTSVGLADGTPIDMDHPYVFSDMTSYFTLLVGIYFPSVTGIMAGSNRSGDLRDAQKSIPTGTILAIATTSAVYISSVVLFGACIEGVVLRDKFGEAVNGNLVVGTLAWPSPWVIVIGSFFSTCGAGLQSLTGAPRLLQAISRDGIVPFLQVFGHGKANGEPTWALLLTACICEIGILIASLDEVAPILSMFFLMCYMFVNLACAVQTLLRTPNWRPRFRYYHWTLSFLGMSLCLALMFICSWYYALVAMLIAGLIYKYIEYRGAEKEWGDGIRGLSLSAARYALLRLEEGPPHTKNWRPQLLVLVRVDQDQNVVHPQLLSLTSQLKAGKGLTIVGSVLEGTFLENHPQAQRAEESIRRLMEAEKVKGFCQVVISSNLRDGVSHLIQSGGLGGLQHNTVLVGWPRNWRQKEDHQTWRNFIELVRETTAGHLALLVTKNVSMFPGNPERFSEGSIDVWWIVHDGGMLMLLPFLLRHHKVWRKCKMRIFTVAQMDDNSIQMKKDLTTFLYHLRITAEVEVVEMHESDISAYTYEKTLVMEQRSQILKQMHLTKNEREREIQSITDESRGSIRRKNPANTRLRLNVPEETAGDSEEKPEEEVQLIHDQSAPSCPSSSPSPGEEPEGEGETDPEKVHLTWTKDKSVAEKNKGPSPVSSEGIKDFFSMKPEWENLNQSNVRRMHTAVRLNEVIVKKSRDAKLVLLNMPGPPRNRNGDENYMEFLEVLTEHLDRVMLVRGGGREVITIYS
KCC2 secondary: KCC2 modulators in sodium-free buffer, confirmation, cell-based, HEK293 KCC2, thallium flux, secondary assay; shares compounds with KCC2 mod; FluoZin2 fluorescence; hits give high values; normalised thallium flux (F/F0 slope) at 10 µM; actives 15% (n = 3,700); AID 1713, 2009;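 active = thallium flux slope above the same plate's solvent-only control mean plus 3 SD; inconclusive = the two replicate wells disagree; inactive = no significant difference from solvent-only control wells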
KCC2 bumet counter: thallium flux persisting under bumetanide in KCC2 cells, confirmation, counter-screen for KCC2 modulator project, cell-based, HEK293 KCC2, FluoZin2, secondary assay 3; shares compounds with KCC2 mod; HEK293-KCC2 + bumetanide/ouabain; hits give high values; normalized thallium flux at 10 µM; actives 49% (n = 3,700); AID 1714, 2009;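 active = thallium entry rate above the same plate's blocked-transporter control wells by more than 3 SD; inconclusive = the two repeat wells disagree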;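 note: raw slope of fluorescence over initial fluorescence between 10 and 20 s after thallium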
KCC2 sec2: KCC2 modulators without ouabain present, confirmation, cell-based, HEK293 KCC2, thallium flux, FluoZin2, secondary assay 2. shares compounds with KCC2 mod. thallium flux FluoZin2 fluorescence; actives lie on both sides; F/F0 rise rate, 10–20 s post-thallium. AID 1715, 2009. actives 23% (n = 3,700). normalized thallium flux at 10 µM;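 active = thallium flux slope more than 3 SD above or below the plate's solvent-only control mean, mostly below; inconclusive = the two repeat wells disagreed; inactive = no significant shift from solvent-only controls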;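 note: raw slope with 0.1% DMSO as baseline and bumetanide as block control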
HEK293 Tl flux: thallium flux modulation in parental HEK cells, confirmation, counter-screen for KCC2 modulator project, cell-based, counterscreen 1. thallium flux rate (normalised fluorescence) at 10 µM. shares compounds with KCC2 mod. AID 1716, 2009. actives 46% (n = 3,700). HEK293 parental cells, thallium flux FluoZin2, ouabain; baseline-ratio fluorescence slope, 10–20 s after thallium;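 active = thallium flux rate significantly above the same plate's solvent-only control wells, beyond their mean plus 3 SD; inconclusive = the two replicate wells gave conflicting results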
KCC2 retest ouab: KCC2 inhibitors and activators, ouabain retest, confirmation, HEK-KCC2 cells; raw Tl+ flux slope (below DMSO = inhibition, above = activation) at 10 µM; AID 1717, 2009; HEK293-KCC2, thallium flux FluoZin2 fluorescence; bidirectional: low = inhibitor, high = activator; shares compounds with KCC2 mod; actives 48% (n = 3,700);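 active = thallium flux slope beyond 3 SD from same-plate DMSO control mean in most replicates, usually higher, sometimes lower; inconclusive = repeat tests gave conflicting results; inactive = no significant difference from controls in most replicates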;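 note: slope of initial-normalized fluorescence between seconds 10 and 20 after thallium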
HEK counter2: native HEK Tl+ uptake effects, second counter-screen – HEK cells, counterscreen 2, counter-screen for KCC2 modulator project, confirmation; shares compounds with KCC2 mod; HEK293 parental, thallium flux FluoZin-2 fluorescence slope; thallium flux slope at 10 µM; actives 33% (n = 3,700);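 active = thallium flux slope above the same plate's solvent-control mean plus 3 SD in both duplicate wells; inconclusive = duplicate wells that disagreed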;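 note: run without ouabain in cells lacking the KCC2 cotransporter; slope of fluorescence scaled to its starting value between 10 and 20 s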
* hit, by the source's call; i = inactive; u = inconclusive; x = no result shown.

SMILES	KCNQ1 inh	hERG protect	KCNK9 inh	KCNK3 block	KCNQ1 pot	KCC2 mod	KCC2 secondary	KCC2 bumet counter	KCC2 sec2	HEK293 Tl flux	KCC2 retest ouab	HEK counter2
Cc1cc(C)cc(C(=O)NC(=S)Nc2ccc3c(c2)OCCO3)c1	i	-7	i	i	i	1	x	x	x	x	x	x
CCc1ccc(OCCNC(=O)c2ccccc2SCc2ccc(F)cc2)cc1	i	-12	i	i	i	-8.8*	0.0082	0.0065	0.023*	0.0065	0.013*	0.0093
COc1cccc(NC(=O)N2CCN(c3nnnn3-c3ccccc3)CC2)c1	i	-2	i	i	i	0.02	x	x	x	x	x	x
Cc1cc(C)c(C#N)c(SCC(=O)C2CC2)n1	i	0	i	i	i	0.058	x	x	x	x	x	x
CCOC(=O)[C@@H]1[C@H]2COc3ccccc3[C@@H]2N2C(=O)N(c3ccccc3)C(=O)[C@@]12C	i	-6	i	i	i	x	x	x	x	x	x	x
O=c1oc2ccccc2c(Nc2cccc3ccccc23)c1[N+](=O)[O-]	i	-7	i	i	i	-2.6*	0.0077	0.0058	0.032	0.0034	0.016*	0.011
COC(=O)c1cnn(-c2ccc(F)cc2F)c1/C=N/NC(=S)NC(C)(C)C	i	-4	-7*	i	i	7.8*	0.011	0.051*	0.031	0.017*	0.031	u
COc1ccc2[nH]c3c(NCCN4CCCCC4)ncnc3c2c1	i	-1	i	i	i	-5.2*	0.0068	0.0046	0.028	0.0073	0.019	0.011
COc1cc2cc(CN(Cc3cccs3)C(=S)Nc3cccc(C)c3)c(=O)[nH]c2cc1OC	7*	-11	i	x	i	-0.45	x	x	x	x	x	x
CN(C)CCN1CC(O)=C(c2nc3ccccc3s2)C1=N	i	-2	i	i	i	-1.2	x	x	x	x	x	x
Cc1ccc(NC(=O)CN2C(=O)NC3(CCCCC3C)C2=O)cc1S(=O)(=O)N1CCCCC1 (stereo not drawn)	i	-9	i	i	i	x	x	x	x	x	x	x
